Rows were chosen to be rich in hits. Some 2.2% of all compounds tested hit in one or more screens of this group.
SIRT5 inh: inhibitors of human sirtuin-5 desuccinylase; Q9NXA8; Purified SirT5, succinyl-peptide AMC, trypsin-coupled fluorescence; inhibition, % at 15 µM; 1.1% of 330,000 active; in the data active means inhibition above about 15%
Target sequence (Q9NXA8 whole entry, looked up): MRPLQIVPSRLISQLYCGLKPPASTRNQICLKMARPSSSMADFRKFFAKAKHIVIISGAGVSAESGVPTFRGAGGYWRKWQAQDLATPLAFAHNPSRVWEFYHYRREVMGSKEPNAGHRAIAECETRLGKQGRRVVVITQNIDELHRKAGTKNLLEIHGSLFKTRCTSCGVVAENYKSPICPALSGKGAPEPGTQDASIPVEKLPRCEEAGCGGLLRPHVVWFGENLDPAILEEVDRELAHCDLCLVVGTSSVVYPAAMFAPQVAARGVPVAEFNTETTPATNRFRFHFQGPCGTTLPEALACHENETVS
FGF22 binding: shifts melting point of recombinant human FGF22 | Q9HCT0 | recombinant FGF22 thermal shift, SYPRO orange fluorescence; percent of sucrose octasulfate shift, DMSO zero | activity (Tm shift, normalised), % at 9.99 µM | 1.5% of 340,000 active | AID 651658;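 active means mean Tm shift, scaled 0 neutral to 100 positive control, at about 1.3% or above, every replicate too, limit read from the data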
Target sequence (Q9HCT0 whole entry, looked up): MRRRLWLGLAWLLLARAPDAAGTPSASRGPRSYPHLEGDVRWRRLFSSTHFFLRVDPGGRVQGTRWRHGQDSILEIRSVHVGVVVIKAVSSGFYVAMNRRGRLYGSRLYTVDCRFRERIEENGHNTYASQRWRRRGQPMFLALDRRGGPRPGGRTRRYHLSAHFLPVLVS
PGC1a acetyl inh: lowers PGC1a acetylation signal in U2OS cells. 0.17% of 350,000 active. AID 651687. inhibition, % at 15.6 µM. AlphaScreen anti-acetyl-lysine; with virally co-expressed GCN5 acetyltransferase;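 active means every replicate shows inhibition of at least 40%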
ERAP1 inh: ERAP1 (human) enzyme inhibition | inhibition, % at 10.7 µM | Q9NZ08 | recombinant ERAP1, Leu-AMC fluorescence, 60 min | 0.15% of 340,000 active;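 active means mean replicate inhibition of at least 30%, or all replicates individually reaching that 30% level; inactive means mean below 30% and not every replicate reaching it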
FN deposit inh: fibronectin deposition inhibition; AH1F fibroblasts, Alexa488-fibronectin deposition fluorescence, overnight; inhibition, % at 12.6 µM; 0.086% of 350,000 active; AID 743247;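 active means mean inhibition across replicates of 30% or more, regardless of how many single replicates reach that level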
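test system = AH1F fibroblasts assembling fluorescent fibronectin matrix | quantity = 10000 AH1F cells per well | buffer or medium = DMEM plus 2% serum, read in PBS | doses = single dose, pinned | incubation = 1 h cell attachment, overnight exposure to compound and label | detection = fluorescence at 485 nm excitation, 525 nm emission | read-out basis = inhibition from reduced deposited-fibronectin fluorescence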
A number is an active result; i = inactive; ? = inconclusive; nt = not tested or not shown; ! = not confirmed by another sample.

SMILES	SIRT5 inh	FGF22 binding	PGC1a acetyl inh	ERAP1 inh	FN deposit inh
C[C@@H]1CCCCO[C@H](CN(C)C(=O)Cc2ccccc2)[C@@H](C)CN([C@@H](C)CO)C(=O)c2cc(NC(=O)CCC(F)(F)F)ccc2O1	nt	i	i	nt	i
CCCCCc1ccc(-c2cn(CCCOCc3ccccc3)nn2)cc1	i	4.2	nt	i	i
COCC(=O)N1C[C@H]2[C@@H](c3ccccc31)[C@@H](CO)N2C(=O)Nc1ccccc1Cl	i	i	i	i	nt
CC(C)C[C@@]12C(=O)N(c3cccc(Cl)c3)C(=O)N1[C@H](c1ccc(Cl)cc1)[C@@H]1C(=O)N(C3CCCCC3)C(=O)[C@@H]12	i	1.6	nt	i	i
O=C(CSc1ccc2nnc(-c3cccs3)n2n1)N1CCOCC1	i	i	i	i	i
Cc1cc(C)cc(C(=O)N2CCN=C2c2ccccc2)c1	i	43	i	i	i
Cc1ccc2c(c1)c1nnc(SCC(=O)Nc3cccc(Cl)c3C)nc1n2CC(=O)O	i	1.7	nt	i	nt
CCCCOc1ccc(CSC(CC(=O)O)C(=O)O)cc1 (stereo not given)	nt	nt	i	nt	nt
Cc1cc(C)cc(NC(=O)c2ccc3c(c2)CCN3S(C)(=O)=O)c1	i	i	i	i	i
c1ccc2[nH]c(CCCc3nc4ccccc4[nH]3)nc2c1	i	i	i	i	i
Cc1ccc(NS(=O)(=O)c2cccc(C(=O)NCC(c3cccs3)N(C)C)c2)cc1 (stereo not given)	i	42.9	i	i	i
CN(C)C(=O)c1cccc(-c2ccccc2[C@H]2[C@@H](C#N)N(C(=O)C3CCCC3)[C@@H]2CO)c1	i	nt	i	i	i
O=C(NCCc1ccccc1)c1cc(=O)[nH]c2ccccc12	i	43.3	i	i	i
C[C@@H]1CCCCO[C@@H](CN(C)C(=O)Nc2ccc3c(c2)OCO3)[C@H](C)CN([C@H](C)CO)C(=O)c2cc(NC(=O)Nc3cccc4ccccc34)ccc2O1	nt	i	i	i	i
COc1ccccc1-c1ccc2n(c1=O)C[C@H]1[C@H](CO)[C@@H](C(=O)N3CCCCC3)[C@@H]2N1CC1CC1	i	i	nt	i	nt
O=C(NCCc1ccc(Cl)cc1Cl)c1ccc2nc[nH]c2c1	i	i	i	i	i
O=C(CCSc1ccc(Br)cc1)Nc1cccnc1	i	44	nt	i	i
CCC(=O)N(C)C[C@@H]1Oc2ncc(C#CC3(O)CCCC3)cc2C(=O)N([C@H](C)CO)C[C@@H]1C	i	i	i	i	nt
FC(F)Oc1ccc(NC(=S)N2CCN(Cc3ccccc3)CC2)cc1	i	44	i	i	i
COCCCNC(=O)c1ccc(CN2CCc3ccccc3C2)cc1	23	i	i	i	i
CCCCN1C(=O)C(O)=C(C(C)=O)C1c1ccccc1 (stereo not given)	nt	nt	i	nt	nt
O=C1CN(C(=O)COC(=O)CNS(=O)(=O)c2ccccc2)c2ccccc2N1	i	43	nt	i	i
O=C(CNC(=O)c1ccccc1Br)N/N=C/c1cc(Br)ccc1O	i	44	nt	i	i
C[C@H](CO)N1C[C@H](C)[C@H](CN(C)S(=O)(=O)c2ccc(F)cc2)Oc2cc(C3=CCCCC3)ccc2S1(=O)=O	32.0	i	i	i	nt
C[C@H](CO)N1C[C@H](C)[C@H](CN(C)C(=O)NC2CCCC2)Oc2ncc(C#CCN(C)C)cc2C1=O	i	i	i	i	i
SMILES	SIRT5 inh	FGF22 binding	PGC1a acetyl inh	ERAP1 inh	FN deposit inh
O=C(NN=Cc1c[nH]c2ccccc12)NN=Cc1c[nH]c2ccccc12	nt	i	i	i	i
N[C@@H](CO)c1nnc([C@H](Cc2ccc(O)cc2)NC(=O)C2CCNCC2)o1	28	i	i	i	i
C[C@@H]1CN([C@H](C)CO)C(=O)c2cccc(NC(=O)CCCCCC(=O)Nc3ccccc3N)c2O[C@H]1CN(C)Cc1ccc(-c2ccccc2)cc1	16.6	i	i	i	nt
COC(=O)c1cn(NC(=O)Cn2nc([N+](=O)[O-])c(Br)c2C)c(=O)c2ccccc12	i	43	i	i	i
CC(=O)Nc1ccc(NC2=Nc3ccccc3N3C2=Nc2c(c(C)nn2-c2ccccc2)C3c2ccccc2)cc1 (stereo not given)	i	nt	i	i	i
O=C(CNC(=O)c1cccc(F)c1)OCC(=O)N1CCN(C(=O)c2ccco2)CC1	29	i	i	i	i
COc1ccc([C@@H]2[C@@H]3C(=O)N(C(C)(C)C)C(=O)[C@@H]3[C@]3(Cc4ccc(Cl)cc4)C(=O)N(c4cccc(C)c4)C(=O)N23)cc1	i	1.3	i	i	i
ClCC1CSC(=NC23CC4CC(CC(C4)C2)C3)O1 (stereo not given)	17	i	i	i	i
O=C(Nc1ccc(Cl)c(Cl)c1)N[C@@H]1CC[C@H](CCn2cc(C3CC3)nn2)O[C@H]1CO	27	i	?	i	i
O=C(NCCc1cnc[nH]1)c1ccc(-c2ccccc2)cc1	17	i	nt	i	i
O=C(NNC(=S)Nc1ccccc1)C1CC1	nt	nt	i	nt	nt
O=C(COc1cccc2cccnc12)N1CCc2ccccc21	i	43	nt	i	i
O=C(NC1CCCC1)N1CC(=O)N2[C@H](CO)[C@H](c3ccc(-c4cccc(F)c4)cc3)[C@@H]2C1	i	nt	i	i	i
C[C@@H]1CN([C@H](C)CO)C(=O)c2ccccc2-c2ccccc2CO[C@@H]1CN(C)S(=O)(=O)c1ccccc1F	nt	nt	i	nt	i
N#C/C(=C/c1cccn1-c1cccc(C(=O)O)c1)c1ccc(Cl)cc1	i	43.6	i	i	i
C[C@@H]1CN([C@@H](C)CO)S(=O)(=O)c2ccc(C3=CCCCC3)cc2O[C@H]1CN(C)S(=O)(=O)c1ccc(F)cc1	26	i	i	i	nt
C[C@@H]1CN([C@@H](C)CO)C(=O)c2cc(C#CC3CCCCC3)cnc2O[C@@H]1CN(C)Cc1cccnc1	nt	nt	i	nt	nt
CCOc1ccc(NC(=O)COC(=O)Cc2ccsc2)cc1	20.3	i	i	i	i
CO[C@@H]1CN(C)C(=O)c2ccc(NC(=O)C3CC3)cc2OC[C@@H](C)N(C(=O)Cc2ccccn2)C[C@@H]1C	i	i	i	i	i
C[C@@H]1CN([C@H](C)CO)C(=O)c2cc(-c3cccc(C#N)c3)cnc2O[C@@H]1CN(C)C(=O)C1CCC1	i	i	i	i	nt
Cc1nc2cc(NS(=O)(=O)c3cccc(F)c3)ccc2s1	i	44	i	i	i
CCOC(=O)N(C)C[C@H]1OCc2cn(nn2)CCCC(=O)N([C@@H](C)CO)C[C@H]1C	i	i	i	i	i
Cc1occc1C(=O)N/N=C/C1=C(N2CCOCC2)C(=C/c2ccc(Cl)cc2Cl)/CC1	nt	43.2	i	i	i
CCCNC(=O)C[C@@H]1CC[C@H]2[C@@H](COC[C@@H](O)CN2C(=O)Nc2cccc(Cl)c2)O1	i	i	i	i	i
